High-throughput results (PubChem)
In the library only some 1.8% were active in any assay of this set; here they are far more common.
C8 TRAIL sens: sensitizes caspase-8 expressing cells to TRAIL. AID 624354. inhibition (viability loss, TRAIL sensitization), % at 10 µM. NB7+C8 cells + TRAIL, ATPlite viability luminescence. 360,000 compounds, 1% hits;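 active = compounds causing at least 50% loss of cell viability in the single-dose screen, relative to plate controls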
PPC-1+TRAIL kill: kills PPC-1 cancer cells in the presence of TRAIL. AID 1443. PPC-1 cells + TRAIL, ATPLite viability luminescence. 220,000 compounds, 0.41% hits. cell killing (% activity), % at 4 µM or 5 µM;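 active = cell killing above 50% in the first pass at 4 µM, then a duplicate retest at 5 µM averaging 50% or more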;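 also: plate controls were cells with TRAIL plus DMSO for no effect and medium-only wells lacking cells for full effect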
STAT1 inh: STAT1 signaling inhibition; AID 920; 200,000 compounds, 0.35% hits; inhibition, % at 5.5 µM; NIH 3T3 STAT1-luciferase reporter, IFN-gamma, luminescence;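 active = inhibition above a set limit, the mean inhibition across all tested compounds plus 3 SD, cut at about 34% in these data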;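 also: 0% = IFN-gamma with DMSO and 100% = IFN-gamma with 300 µM nifuroxazide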
STAT3 activator: activators of IL-6 induced STAT3 signaling. activation (% of control), % at 5.6 µM. 190,000 compounds, 0.91% hits. U3A cells, IL-6 STAT3-luciferase reporter, luminescence; 100% = signal with IL-6 EC80 alone. AID 871;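 active = activation above the screen-wide mean of compound activation plus 3 SD, cut at about 130% in these data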;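 also: 0% = background luminescence of wells with medium and substrate only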
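Detection: reporter luminescence signal / Assay system: STAT1-lacking human U3A cells, STAT3 luciferase reporter / Incubation: compound pre-incubation 1 h before IL-6, then 6 h stimulation at 37 °C / Control set: IL-6-only high control / Read-out: % activation relative to IL-6 control / Probe or stimulus: Interleukin-6, 33 ng/mL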
STAT3 inh-1: STAT3 signaling inhibition. U3A cells, IL-6 STAT3-luciferase reporter, luminescence; host cell line lacks STAT1. inhibition, % at 5.5 µM. 190,000 compounds, 0.89% hits. AID 862;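 active = inhibition above the mean inhibition across all screened compounds plus 3 SD, cut at about 44% in these data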;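 also: 0% = DMSO only wells and 100% = 100 µM nifuroxazide control wells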
STAT3 inh-2: STAT3 inhibition, confirmation assay; shares compounds with STAT3 inh-1; U3A cells, IL-6 STAT3 luciferase reporter, luminescence; cell line lacks STAT1; inhibition, % at 5.7 µM; 1,200 compounds, 45% hits; AID 1265;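 active = inhibition above the hit cutoff computed for the primary STAT3 screen, cut at about 44% in these data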;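 also: 0% = IL-6 plus DMSO and 100% = IL-6 plus nifuroxazide control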
NFkB inh STAT3ct: inhibits NF-kappaB, counter-screen to STAT3 inhibitors | HEK293T NF-kB luciferase reporter, TNF-alpha induced | shares compounds with STAT3 inh-1 | inhibition, % at 5.7 µM | AID 1308 | 1,200 compounds, 36% hits;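 active = inhibition above the mean of solvent-only control wells plus 3 SD, cutoff set per campaign, cut at about 13% in these data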;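 also: 0% = TNF-alpha with DMSO and 100% = TNF-alpha with MG high control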
STAT1 inh STAT3c: counter-screen for STAT3 inhibitors: STAT1 inhibition. 1,200 compounds, 27% hits. shares compounds with STAT3 inh-1. inhibition, % at 5.7 µM. NIH 3T3 STAT1-luciferase reporter, IFN-gamma induced, luminescence. AID 1317;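 active = inhibition above the mean plus 3 SD of solvent-only control wells, limit set per screening run, cut at about 16% in these data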;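 also: 0% = DMSO with IFN-gamma and 100% = nifuroxazide control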
Starred values were filed as active, the others as inactive; · = no result shown.

SMILES	C8 TRAIL sens	PPC-1+TRAIL kill	STAT1 inh	STAT3 activator	STAT3 inh-1	STAT3 inh-2	NFkB inh STAT3ct	STAT1 inh STAT3c
Cc1cc(=O)c(C(=O)O)nn1-c1ccccc1F	-0.7	·	·	·	·	·	·	·
Oc1ccc(N=Nc2ccc3c(c2)OCCO3)c2cccnc12	29.6	23.9	8.6	50.9	62.9*	-4.6	-11.8	-36.8
CCCCOc1ncnc2c1[nH]c1ccccc12	24.2	21.4	21.7	58.9	50.1*	36.4	19.1*	25.0*
Cc1ccc(-c2nc(-c3ccccc3)no2)cc1	36.8	11.1	-34.7	54.5	55.1*	39.8	4.6	-48.6
O=C/C(=C\Nc1ccc(S(=O)(=O)CCO)cc1)c1nc2cc(Cl)ccc2o1	-6.6	0.7	-10.8	106.4	-6.5	·	·	·
CCC(=O)Nc1ccc2c(c1)OC[C@@H](C)N(Cc1cccc(F)c1)C[C@@H](C)[C@@H](OC)CN(C)C2=O	-5.3	·	·	·	·	·	·	·
Cc1ccc(S(=O)(=O)N(C)C)cc1NC(=O)C(C)N(C)CCOc1ccc(Cl)cc1 (stereo not given)	-16.1	·	·	·	·	·	·	·
O=C(/C(=C/c1ccc(Cl)cc1)c1nc2ccccc2[nH]1)c1cccs1	47.5	15.9	14.9	96.5	2.7	·	·	·
COC(=O)CSc1ncnc2c1sc1nc3c(cc12)COC(C)(C)C3	73.3*	47.6	22.7	65.5	44.2*	44.5*	17.5*	28.4*
CCCCCC(=O)N/N=C/c1ccc([N+](=O)[O-])o1	11.7	·	6.5	91.7	15.9	·	·	·
CN(CCC#N)c1ccc(/C=C(\C#N)c2ccccn2)cc1	83.9*	15.2	-45.7	58.3	49.4*	23.2	-6.9	-88.1
C[C@H]1CN([C@@H](C)CO)C(=O)CCCn2nncc2CO[C@H]1CN(C)S(=O)(=O)c1ccc2ccccc2c1	13.9	·	·	·	·	·	·	·
CC(=O)Nc1cc2ccccc2oc1=O	-5.0	-4.2	-9.8	98.2	3.6	·	·	·
COc1ccc(C)cc1-n1nnnc1SCn1nnc2ccccc2c1=O	19.0	17.1	25.3	59.0	53.7*	43.7*	7.0	15.9
O=c1c2sc(-c3ccccc3)cc2nc2n1CCC2	53.9*	11.8	-7.1	61.5	48.6*	33.4	-11.3	-76.1
COc1ccc(-c2csc(N3C(=N)SCC3=O)n2)cc1	21.3	25.8	-71.8	61.9	50.0*	-14.3	-36.7	-191.3
COC(=O)CCN(c1ccccc1)S(=O)(=O)c1cc(-c2cc(C)no2)ccc1OC	-0.6	·	·	·	·	·	·	·
COc1ccc(NC(=O)CSc2nc(C)c3c(c2C#N)CCCC3)cc1	-16.3	-0.5	-11.7	87.8	17.7	·	·	·
COc1ccc(N2C(=O)CC(Sc3nc(C)cc(C)n3)C2=O)cc1OC (stereo not given)	-14.1	·	·	·	·	·	·	·
COc1ccc(N=C/C=C2\C=C(c3ccccc3)OC(C)(C)O2)cc1	-11.6	2.8	15.7	63.1	48.3*	8.0	5.0	6.5
O=C(Cn1cnc([N+](=O)[O-])n1)N/N=C/c1cccc2ccccc12	-1.8	-7.2	10.6	95.5	4.6	·	·	·
Cc1cc(CSc2ccccc2)ccc1NC(=O)c1ccc(CN2CCOCC2)cc1	23.8	32.3	8.5	39.9	73.2*	78.8*	30.4*	17.4*
COc1ccc(C(=O)Nc2ccc3oc(Cc4ccc(Cl)cc4)nc3c2)cc1OC	9.3	12.9	9.4	63.0	51.2*	44.8*	7.6	3.1
Cc1nc(C(F)(F)F)ccc1C(=O)N1CCC(C)(C(=O)O)C1 (stereo not given)	6.1	·	·	·	·	·	·	·
NC(CCc1ccccc1)c1csc(Nc2nncc3ccccc23)n1 (stereo not given)	-2.9	·	·	·	·	·	·	·
SMILES	C8 TRAIL sens	PPC-1+TRAIL kill	STAT1 inh	STAT3 activator	STAT3 inh-1	STAT3 inh-2	NFkB inh STAT3ct	STAT1 inh STAT3c
CCCCNS(=O)(=O)c1ccc(S(=O)(=O)NCc2ccncc2)cc1	22.3	13.0	25.2	57.3	53.5*	35.0	-2.7	19.0*
Cc1ccc(NS(=O)(=O)c2ccc3c(c2)CCN3C(=O)CCC(=O)O)cc1Cl	2.5	·	·	·	·	·	·	·
Cc1[nH]nc2c1C1(CCN(C(=O)OCc3ccccc3)CC1)C(C#N)=C(N)O2	-7.6	-18.4	12.8	62.8	48.8*	21.4	-6.3	-3.3
CC1CCC2C(=O)N(c3ccccc3OC(=O)c3ccccc3)C(=O)C2C1 (stereo not given)	10.3	13.3	5.0	65.5	43.9*	45.0*	1.6	3.2
COc1cccc(C=Nc2ccc3c(c2)OCCO3)c1O	6.0	16.7	0.0	62.6	49.0*	3.8	2.8	-13.2
O=C(Nc1ncccc1O)c1ccc(OCC2CCCO2)cc1 (stereo not given)	17.5	·	·	·	·	·	·	·
COc1cc(/C=N/Nc2snc(SC)c2C#N)cc(OC)c1OC	38.4	22.9	8.2	50.9	59.2*	40.6	3.6	-7.2
COc1ccc(N(C(C)C(=O)N2CCC(Cc3ccccc3)CC2)S(C)(=O)=O)cc1 (stereo not given)	26.1	-1.2	26.3	58.4	50.0*	45.8*	8.7	20.5*
Cc1ccc(C(=O)/C=C2\NCC(C)NC2=O)cc1 (stereo not given)	43.1	37.7	-11.1	45.7	65.1*	25.0	-6.3	-85.1
CCc1ccc(/C=C2/SC(=S)N(CCC(=O)NCCCN3CCOCC3)C2=O)cc1	25.3	·	·	·	·	·	·	·
N=c1c2c(n(Cc3cccc(Cl)c3)c3c1CCC3)CCCC2	32.7	31.3	32.4	55.8	54.2*	45.0*	4.0	24.7*
COc1ccc(S(=O)(=O)NC(=O)C2(C)CCN2C(=O)c2c(C)noc2C)cc1 (stereo not given)	-1.2	·	·	·	·	·	·	·
CN(C)c1ccc(N/C=C/C(=O)c2ccco2)cc1	61.5*	25.4	31.0	52.8	59.5*	24.6	25.3*	-22.4
O=C(NCCC(=O)N1CCN(c2ncccn2)CC1)c1ccccc1Cl	-13.7	-3.2	-4.6	109.7	-13.5	·	·	·
Cc1cc(C(=O)COc2cccnc2[N+](=O)[O-])c(C)n1-c1ccccc1	33.8	29.3	4.9	49.8	59.9*	20.5	11.2	-38.8
CCOC(=O)C1CCN(C(=O)C(C)N(c2ccc(Oc3ccccc3)cc2)S(C)(=O)=O)CC1 (stereo not given)	30.0	9.9	23.8	60.6	48.7*	40.9	4.4	10.2
CCOC(=O)c1c(C)[nH]c(C(=O)OCC(=O)Nc2cc(C)nn2-c2ccccc2)c1C	-8.2	·	·	·	·	·	·	·
COc1ccc(C2SCC(=O)N2c2nnc(C34CC5CC(CC(C5)C3)C4)s2)cc1 (stereo not given)	-10.8	6.2	-5.9	99.3	-1.8	·	·	·
O=C(N/N=C/c1ccco1)C1CC1c1ccccc1 (stereo not given)	-0.1	33.3	-1.7	101.9	-1.4	·	·	·
COc1ccc(-n2c(=S)[nH]c3cc(C(=O)Nc4ccc(F)cc4)ccc3c2=O)c(OC)c1	5.6	·	·	·	·	·	·	·
COc1ccc2nc(Nc3ccc4c(c3)OCO4)sc2c1	4.9	39.2	-56.7	91.4	12.5	·	·	·
CCc1nc2ccc(C(=O)N(C)Cc3ccccc3)cn2c1N(C)Cc1ccc(OC)cc1	7.3	·	·	·	·	·	·	·
COC1CC(=O)C2OC(c3ccccc3)OCC2O1 (stereo not given)	-8.4	·	·	·	·	·	·	·
COC(=O)c1ccc(NC(=O)CCN2CCN(CCC(=O)Nc3ccc(C(=O)OC)cc3)CC2)cc1	15.1	19.3	0.0	60.8	48.6*	38.3	8.3	4.2
